Assay outcomes from PubChem BioAssay.
S100A4 inh HTS – S100A4-myosin IIA interaction inhibition; S100A4/TAMRA-MyoIIA peptide fluorescence polarization; AID 652163; inhibition, % at 10.7 µM; P26447; 360,000 tested, 0.14% active;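 active means mean inhibition of at least 70% across replicates, with every replicate also reaching that level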
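Assay system: human S100A4 monomer with TAMRA-labelled myosin IIA peptide / Buffer or medium: Calcium-containing HEPES buffer, pH 7.2 / Reagent: TAMRA-labelled myosin IIA heavy-chain peptide probe, 5 nM / Compound: one dose per compound / Timing: polarization read 5 min after assay mix addition, stable 5–60 min / Benchmarks: neutral control DMSO, positive control TFP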
AF4-AF9 inh – blocks AF4 peptide binding to human AF9. 350,000 tested, 0.47% active. P42568. inhibition, % at 10 µM. AID 651704. AlphaScreen, biotin-AF4 peptide binding to FLAG-AF9;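 active means every replicate reaching a set inhibition limit, whatever the replicate mean, cut at about 25% in these data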
Target sequence (P42568 whole entry, looked up): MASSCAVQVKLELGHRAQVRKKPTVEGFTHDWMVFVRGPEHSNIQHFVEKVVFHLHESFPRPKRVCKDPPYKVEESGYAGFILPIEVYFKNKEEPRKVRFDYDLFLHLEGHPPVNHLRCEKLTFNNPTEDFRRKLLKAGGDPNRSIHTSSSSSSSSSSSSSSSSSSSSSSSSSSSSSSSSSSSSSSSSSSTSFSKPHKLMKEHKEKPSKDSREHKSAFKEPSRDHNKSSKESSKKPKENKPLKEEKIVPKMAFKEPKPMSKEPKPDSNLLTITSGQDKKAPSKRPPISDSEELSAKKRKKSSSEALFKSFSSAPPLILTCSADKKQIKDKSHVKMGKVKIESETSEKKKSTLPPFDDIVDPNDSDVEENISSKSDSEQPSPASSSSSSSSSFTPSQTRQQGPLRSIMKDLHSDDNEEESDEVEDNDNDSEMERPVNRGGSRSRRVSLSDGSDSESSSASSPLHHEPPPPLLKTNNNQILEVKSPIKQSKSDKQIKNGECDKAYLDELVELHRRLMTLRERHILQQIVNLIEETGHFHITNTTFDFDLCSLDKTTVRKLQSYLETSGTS
SIRT5 inh – inhibitors of human sirtuin-5 desuccinylase; Purified SirT5, succinyl-peptide AMC, trypsin-coupled fluorescence; AID 652115; 330,000 tested, 1.1% active; Q9NXA8; inhibition, % at 15 µM; in the data active means inhibition above about 15%
DENV2 CPE – protects cells from dengue virus 2 cytopathic effect; AID 651640; CPE inhibition, % at 9.99 µM; DENV2-infected cells, cytopathic effect rescue, plate reader; 350,000 tested, 1.7% active; in the data active means CPE inhibition above about 20%, passing the limit was not always enough; tested in BHK-21 cells
CaV13 ICDI inh – Disruptors of the CACNA1D IQ motif to Ca2+-dependent inactivation inhibitor domain association, primary screening, Förster resonance energy transfer in intact living …. HEK cells, CFP/YFP FRET ICDI-IQ, plate reader, 10 min; percent FRET-ratio fall versus neutral wells. inhibition, % at 12.3 µM. 340,000 tested, 0.098% active;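 active means mean replicate inhibition of at least 30% and at least 1% of replicates passing that level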
Each line names hits and unclear results; the compound was inactive in the other large screens. Shown are actives, neighbours in structure and some others; about 2.7% of the full set was active somewhere.

CN1CCc2c(sc(NC(=O)c3ccco3)c2C(N)=O)C1	none
CO[C@H]1CN(C)C(=O)c2ccc(NC(C)=O)cc2OC[C@H](C)N(Cc2cc(F)ccc2F)C[C@H]1C	none (no result: CaV13 ICDI inh)
C[C@@H]1CN([C@H](C)CO)C(=O)c2cc(NS(=O)(=O)c3cccs3)ccc2O[C@@H](C)CCCCO[C@H]1CN(C)Cc1ccc2c(c1)OCO2	DENV2 CPE 54.6 (no result: S100A4 inh HTS, AF4-AF9 inh, SIRT5 inh, CaV13 ICDI inh)
O=C(c1ccc2c(c1)OCO2)N1CC(=O)N2[C@H](CO)[C@H](c3ccc(-c4ccccc4)cc3)[C@@H]2C1	DENV2 CPE 49.3 (no result: CaV13 ICDI inh)
CC(=O)NC[C@H]1[C@@H](c2ccc(-c3ccccc3F)cc2)[C@@H](CO)N1CCC(F)(F)F	none (no result: CaV13 ICDI inh)
Cc1csc(NC(=O)c2ccc(S(C)(=O)=O)cc2)n1	SIRT5 inh 19.3
O=C(C[C@@H]1CC[C@@H]2[C@H](COC[C@H](O)CN2Cc2ccncc2)O1)NCC1CC1	none (no result: CaV13 ICDI inh)
C[C@H]1CCCCO[C@H](CN(C)Cc2ccccc2)[C@@H](C)CN([C@@H](C)CO)C(=O)c2cc(NC(=O)Nc3ccc(C(F)(F)F)cc3)ccc2O1	DENV2 CPE 39 (no result: CaV13 ICDI inh)
COCC#Cc1ccc([C@H]2[C@H]3CN(S(=O)(=O)c4ccc(OC)cc4)CCCCN3[C@H]2CO)cc1	DENV2 CPE 45 (no result: CaV13 ICDI inh)
CCO[C@@H]1OC(C(=O)O)=C[C@H](c2cn(C(C)=O)c3ccccc23)[C@H]1CCCO	none (no result: S100A4 inh HTS, AF4-AF9 inh, SIRT5 inh, DENV2 CPE)
CCC(=O)N1CC2(C1)[C@H](c1ccccc1)[C@@H](CO)N2C(=O)c1cccnc1	none (no result: CaV13 ICDI inh)
CCN(CC)S(=O)(=O)c1ccc(Cl)c(C(=O)N2CCc3ccccc32)c1	none (no result: S100A4 inh HTS, AF4-AF9 inh, SIRT5 inh, DENV2 CPE)
CCCN1C[C@@H](C)[C@H](OC)CN(C)C(=O)c2cc(NC(=O)c3cnccn3)ccc2OC[C@H]1C	SIRT5 inh 17 (no result: CaV13 ICDI inh)
C[C@@H]1CN([C@H](C)CO)S(=O)(=O)c2ccc(-c3ccccc3F)cc2O[C@@H]1CN(C)CC1CC1	none (no result: CaV13 ICDI inh)
COc1ccc(Cn2cc(CN3[C@@H](c4ccccc4)COc4cc(Br)ccc4S3(=O)=O)nn2)cc1	none
COc1ccc2c3c([nH]c2c1)[C@H](CO)N(C(C)=O)CC31CN(C(=O)c2cccc(F)c2)C1	DENV2 CPE 83.5 (no result: S100A4 inh HTS, SIRT5 inh, CaV13 ICDI inh)
COc1ccc(CCNC(=O)Cn2ccc3c(OC)cccc3c2=O)cc1OC	SIRT5 inh 21.1
O=C(c1ccccc1)N1CC[C@@H]2[C@H](CO)Nc3ccc(-c4ccc(F)cc4)cc3[C@@H]21	DENV2 CPE 32 (no result: S100A4 inh HTS, AF4-AF9 inh, SIRT5 inh, CaV13 ICDI inh)
CCC(=O)Nc1ccc2c(c1)OC[C@@H](C)N(C(=O)c1ccccc1F)C[C@H](C)[C@H](OC)CN(C)C2=O	none (no result: CaV13 ICDI inh)
CC(C)NC(=O)Nc1ccc2c(c1)C(=O)N([C@H](C)CO)C[C@@H](C)[C@H](CN(C)Cc1ccccc1)O2	DENV2 CPE 43 (no result: CaV13 ICDI inh)
CC(C)(C)n1nnnc1C(c1cccnc1)N1CCOCC1 (configuration not stated)	SIRT5 inh 20
Cc1noc(C)c1S(=O)(=O)N(C)C[C@@H]1OCCCC[C@@H](C)Oc2ccc(NC(=O)Cc3ccccc3)cc2C(=O)N([C@@H](C)CO)C[C@@H]1C	DENV2 CPE 52.3 (no result: CaV13 ICDI inh)
C/C(CC1CC(COCC(C)C)OC1=O)=N\NC(N)=S (configuration not stated)	DENV2 CPE 90.8
C[C@@H]1CN([C@@H](C)CO)C(=O)c2cc(C#CC3(O)CCCC3)cnc2O[C@H]1CN(C)C(=O)C1CCCCC1	none (no result: CaV13 ICDI inh)
COc1ccccc1CNC(=O)C[C@H]1CC[C@H]2[C@@H](COC[C@@H](O)CN2C(=O)Nc2ccc(C(F)(F)F)cc2)O1	none (no result: CaV13 ICDI inh)
COc1ccc(NC(=O)Nc2ccc3c(c2)C(=O)N([C@H](C)CO)C[C@@H](C)[C@@H](CN(C)C(=O)NC2CCCCC2)OCCCC[C@@H](C)O3)cc1	none (no result: CaV13 ICDI inh)
COc1ccccc1C#Cc1ccc2c(c1)[C@H]1[C@H](CCN1C(=O)c1ccccc1)[C@H](CO)N2	none (no result: CaV13 ICDI inh)
O=C(C[C@H]1C[C@H]2c3cc(NC(=O)Cc4ccncc4)ccc3O[C@H]2[C@@H](CO)O1)NCc1ccc2c(c1)OCO2	none (no result: CaV13 ICDI inh)
COc1ccc(-c2ccc3c(c2)[C@H]2[C@H](CCN2C(=O)CN2CCOCC2)[C@@H](CO)N3)cc1	DENV2 CPE 100 (no result: CaV13 ICDI inh)
O=C(c1cccc(Cl)c1)C1CCCN(C(=O)c2ccc3c(c2)OCO3)C1 (configuration not stated)	AF4-AF9 inh 31
